Measured values from PubChem BioAssay AID720574 (Broad Institute, 2013).
Where “and” joins values, the source holds several entries; their conditions need not be identical. Identical values can stand only once. About 140 (0.15%) of roughly 96,000 compounds were called active. The list comes from a sample in which actives are over-represented; it also holds similar structures and randomly drawn compounds. Unmarked numbers belong to inactive results.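 Rule for the calls: active = mean replicate inhibition above about 25%, with at least 55% of replicates also reaching it (limit read from the data, passing the limit was not always enough); inconclusive = only one of those two conditions met; inactive = neither condition met.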

The compounds below were run against Lysine-specific demethylase 4C (Homo sapiens) (UniProt Q9H3R0) (assay: KDM4C H3K9me3 demethylation inhibition – biochemical, single concentration HTS, primary screen (AID 720574)). Conditions: GST-KDM4C 2-372, H3K9me3 peptide, LANCE TR-FRET; at 12.5 µM; stronger effect = higher value.
Sequence of Lysine-specific demethylase 4C (Homo sapiens) (Q9H3R0 2-372 limits assumed): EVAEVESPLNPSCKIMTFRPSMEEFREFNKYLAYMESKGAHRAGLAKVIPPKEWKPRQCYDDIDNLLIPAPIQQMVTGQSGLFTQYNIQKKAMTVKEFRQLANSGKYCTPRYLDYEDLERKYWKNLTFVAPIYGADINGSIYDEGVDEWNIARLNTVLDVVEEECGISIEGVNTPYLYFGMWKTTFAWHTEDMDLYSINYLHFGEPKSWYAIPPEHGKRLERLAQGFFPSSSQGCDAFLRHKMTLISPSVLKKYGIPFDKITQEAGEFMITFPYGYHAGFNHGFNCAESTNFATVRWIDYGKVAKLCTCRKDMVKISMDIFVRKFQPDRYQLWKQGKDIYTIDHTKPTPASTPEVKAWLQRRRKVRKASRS
Procedure, shortened: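 Material: GST-tagged GASC-1 (JMJD2C) catalytic fragment, aa 2-372. Input: enzyme final amount 10 nM. Medium: HEPES buffer, pH 7.5, plus ascorbate. Reagent: H3K9me3 peptide substrate, Fe(II), 2-oxoglutarate. Doses: single dose. Times: reaction 30 min RT, detection step 1 h RT. Measured by: LANCE TR-FRET. Evaluation: Fall in 671/618 emission ratio as inhibition.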
Work on `CO[C@H]1CC[C@@H]2CCOc3c(C#N)cccc3C(=O)N(C)C[C@@H](OC)[C@H](C)C(=O)N(C)C[C@H]1O2` yielded an inhibition of 0.229%. For `O=C(C1CCC1)N1C[C@@H]2N[C@H](C1)C2c1ccc(-c2cncnc2)cc1` (stereo partly specified), the inhibition was 0.917%. With `CC(C)NC(=O)N(C)C[C@@H]1OCCCC[C@@H](C)Oc2ccc(NC(=O)NC3CCCCC3)cc2C(=O)N([C@@H](C)CO)C[C@@H]1C` the inhibition was 0.134%. Compound `O=C(C[C@H]1CC[C@H]2[C@@H](COC[C@H](O)CN2S(=O)(=O)c2cccc(F)c2)O1)NC1CCC1` has an inhibition of 0.711%. With `O=C(Cc1ccccn1)N1CC(=O)N2[C@H](C1)[C@@H](c1ccc(-c3ccccc3)cc1)[C@@H]2CO` the inhibition was 1.11%. `C/C=C/c1ccccc1[C@H]1[C@@H](C#N)N(c2nc(CC)cs2)[C@@H]1CO` was tested, and the inhibition was -0.26%. Compound `COc1ccc2c3c([nH]c2c1)[C@@H](CO)N(C(=O)Nc1ccc(F)cc1)CC31CN(S(C)(=O)=O)C1` has an inhibition of -0.649%. `O=C(NCC[C@H]1CC[C@@H](NC(=O)C2CC2)[C@H](CO)O1)c1ccc(F)cc1` gave an inhibition of -0.983%. For `O=C(NCc1ccc(F)cc1)[C@@H]1[C@@H](CO)[C@@H]2Cn3c(cccc3=O)[C@@H]2N1C(=O)c1cccnc1`, the inhibition was -0.929%. For `Cc1cccc(S(=O)(=O)N2C[C@@H]3[C@H](c4ccccc42)[C@H](CO)N3CC2CCOCC2)c1`, the inhibition was -0.667%. For `C[C@H]1CN([C@@H](C)CO)C(=O)c2cc(C#Cc3ccccc3F)cnc2O[C@H]1CN(C)C`, the inhibition was 28.4% (active). `C/C=C/c1ccc2c(c1)O[C@@H](CN(C)C(=O)NC1CCCC1)[C@@H](C)CN([C@H](C)CO)S2(=O)=O` was tested, and the inhibition was 0.88%. Compound `CCCN1C[C@@H](C)[C@@H](OC)CN(C)C(=O)c2cc(NC(=O)c3ccccc3)ccc2OC[C@H]1C` has an inhibition of -1.49%. Compound `COc1ccccc1S(=O)(=O)N[C@@H]1CC[C@@H](CCn2cc(C3CCCCC3)nn2)O[C@H]1CO` has an inhibition of 0.124%. `O=C(Nc1ccccc1F)N1CC(=O)N2[C@H](C1)[C@H](c1ccc(C#Cc3ccc(F)cc3)cc1)[C@@H]2CO` showed an inhibition of 1.34%. With `CN1C(=O)c2cc(NC(=O)C3CCC3)ccc2OC[C@@H]2O[C@@H](CC(=O)NCc3ccccc3F)CC[C@@H]21` the inhibition was -1.68%. Work on `CCCC#Cc1ccc([C@H]2[C@H](CO)N3C(=O)CN(C(=O)c4ccc(F)cc4)C[C@@H]23)cc1` yielded an inhibition of 0.883%. Compound `COC(=O)C[C@H]1CC[C@H]2[C@@H](COc3ccc(NC(=O)Nc4cccc(F)c4)cc3C(=O)N2C)O1` has an inhibition of -1.5%. `O=C(c1cnccn1)N1CC(=O)N2[C@H](C1)[C@@H](c1ccc(C#CC3CCCC3)cc1)[C@@H]2CO` showed an inhibition of 7.28%. In the case of `CCC(=O)N1CC(=O)N2[C@H](CO)[C@@H](c3ccc(-c4ccc(C(=O)N(C)C)cc4)cc3)[C@@H]2C1`, the inhibition is reported as -0.23%. Work on `CCCNC(=O)N1CC2(C1)[C@H](c1ccccc1)[C@@H](CO)N2C(=O)C1CC1` yielded an inhibition of 1.13%. `Cc1ccc(S(=O)(=O)N[C@H]2CC[C@@H](CC(=O)N3CCc4ccccc4C3)O[C@H]2CO)cc1` gave an inhibition of 0.126%. `O=C(c1ccc2c(c1)OCO2)N1CC(=O)N2[C@H](C1)[C@@H](c1ccc(C#Cc3ccccc3)cc1)[C@@H]2CO` gave an inhibition of -2.3%. `O=C(Cc1ccncc1)N1CC[C@@H]2[C@@H](CO)Nc3ccc(C4=CCCCC4)cc3[C@@H]21` showed an inhibition of 0.328%. Compound `CO[C@@H]1CN(C)C(=O)c2ccc(NC(C)=O)cc2OC[C@@H](C)N(CC2CC2)C[C@H]1C` has an inhibition of 2.5%. Compound `COCC(=O)Nc1ccc2c(c1)[C@@H]1C[C@H](CC(=O)NCc3ccc(-c4ccccc4)cc3)O[C@H](CO)[C@@H]1O2` has an inhibition of -3.13%. `COc1ccccc1C#Cc1cnc2c(c1)C(=O)N([C@H](C)CO)C[C@H](C)[C@H](CN(C)S(=O)(=O)c1cn(C)cn1)O2` was tested, and the inhibition was -1.15%. With `N[C@@H]1CC[C@H](CCn2cc(C3CC3)nn2)O[C@@H]1CO` the inhibition was 57.3% (active). `NCC[C@H]1CC[C@H](NC(=O)C2CC2)[C@@H](CO)O1` showed an inhibition of 0.258%. In the case of `O=C(CC(F)(F)F)N1C[C@H]2[C@@H](c3ccccc31)[C@H](CO)N2C(=O)Cc1ccccc1`, the inhibition is reported as -2.83%. In the case of `COc1ccc(S(=O)(=O)N(C)C[C@H]2OCCCC[C@H](C)Oc3ccc(NC(=O)Nc4ccc5c(c4)OCO5)cc3C(=O)N([C@@H](C)CO)C[C@@H]2C)cc1`, the inhibition is reported as 15.8%. In the case of `CCC(=O)Nc1ccc2c(c1)C(=O)N(C)[C@@H]1CC[C@H](CC(=O)NCc3ccccc3)O[C@H]1CO2`, the inhibition is reported as 1.95%. With `CCC(=O)N1[C@@H](CO)[C@@H](c2ccccc2)C12CN(C(=O)Cc1ccccc1)C2` the inhibition was 7.87%. In the case of `COc1ccc(S(=O)(=O)N[C@@H]2CC[C@@H](CC(=O)N3CCC(Cc4ccccc4)CC3)O[C@@H]2CO)cc1`, the inhibition is reported as -0.232%. `O=C(Nc1ccccc1)N1CC(=O)N2[C@@H](CO)[C@H](c3ccc(C#CC4CCCC4)cc3)[C@@H]2C1` was tested, and the inhibition was 0.422%. For `C[C@H](CO)N1C[C@H](C)[C@H](CN(C)C(=O)C2CC2)Oc2cc(-c3cccnc3)ccc2S1(=O)=O`, the inhibition was 0.237%. `C[C@H](CO)N1C[C@H](C)[C@@H](CN(C)C(=O)C2CC2)Oc2cc(C#CC(C)(C)O)ccc2S1(=O)=O` gave an inhibition of -1.72%. `O=C(Nc1ccccc1F)N[C@@H]1CC[C@@H](CCNC(=O)C2CC2)O[C@H]1CO` gave an inhibition of -1.05%. With `CO[C@@H]1CN(C)C(=O)c2cc(NC(=O)C3CC3)ccc2OC[C@H](C)N(Cc2ccc(F)cc2)C[C@@H]1C` the inhibition was -0.0715%. `O=C(NCC[C@H]1CC[C@H](NS(=O)(=O)c2ccccc2)[C@H](CO)O1)c1cc(Cl)cc(Cl)c1` gave an inhibition of -1.8%. For `CN(C)CC(=O)N1[C@@H](CO)[C@H](c2ccccc2)C12CN(C(=O)c1cccc(F)c1)C2`, the inhibition was -0.471%. With `Cc1noc(C)c1NC(=O)N(C)C[C@@H]1OCCCC[C@H](C)Oc2ccc(NC(=O)c3ccccc3)cc2C(=O)N([C@@H](C)CO)C[C@@H]1C` the inhibition was 1.18%. In the case of `C[C@H](CO)N1C[C@H](C)[C@@H](CN(C)S(=O)(=O)c2ccccc2)OCCCC[C@H](C)Oc2ccc(NC(=O)NC3CCCCC3)cc2C1=O`, the inhibition is reported as 0.616%. `CC(C)NC(=O)N[C@@H]1CC[C@@H](CCNS(=O)(=O)Cc2ccccc2)O[C@@H]1CO` gave an inhibition of -0.501%. `O=C(C[C@H]1CC[C@@H]2[C@H](COC[C@H](O)CN2Cc2ccccc2F)O1)NC1CCC1` was tested, and the inhibition was 1.48%. Compound `CCC(=O)N[C@H]1CC[C@@H](CC(=O)NCC2CC2)O[C@@H]1CO` has an inhibition of -0.369%. `COc1ccccc1CNC(=O)C[C@H]1C[C@@H]2c3cc(NC(=O)Nc4ccccc4F)ccc3O[C@@H]2[C@H](CO)O1` gave an inhibition of -9.36%. `CC(C)(C)[S@](=O)N1Cc2cc(C(=O)N[C@@H]3CCN(Cc4ccccc4)C3)nc(-c3cccc(-c4ccncc4)c3)c2[C@@H]1CCO` was tested, and the inhibition was -0.764%. In the case of `COc1ccc(S(=O)(=O)N[C@H]2CC[C@H](CCn3cc(C(C)C)nn3)O[C@@H]2CO)cc1`, the inhibition is reported as 0.0615%. In the case of `Cc1ccc(S(=O)(=O)N(C)C[C@@H]2OCCCC[C@@H](C)Oc3ccc(NC(=O)Nc4ccc(C(F)(F)F)cc4)cc3C(=O)N([C@@H](C)CO)C[C@@H]2C)cc1`, the inhibition is reported as 1.16%. With `Cc1ccccc1S(=O)(=O)N1[C@@H]2CNC[C@H]1C2c1ccc(-c2cccnc2)cc1` (stereo partly specified) the inhibition was -0.633% and -0.155%. `COc1ccc(CNC(=O)C[C@H]2CC[C@@H]3[C@H](COc4ccc(NC(=O)C5CC5)cc4C(=O)N3C)O2)cc1` gave an inhibition of 0.0505%. In the case of `COc1cccc(S(=O)(=O)N[C@@H]2C=C[C@H](CC(=O)NC3CCC3)O[C@@H]2CO)c1`, the inhibition is reported as -0.615%. `Cc1noc(C)c1S(=O)(=O)N(C)C[C@H]1OCCCC[C@H](C)Oc2ccc(NS(=O)(=O)c3ccccc3)cc2C(=O)N([C@H](C)CO)C[C@@H]1C` showed an inhibition of -0.427%. With `CN(C)C(=O)C[C@@H]1C[C@@H]2c3cc(NC(=O)NC4CCCCC4)ccc3O[C@@H]2[C@H](CO)O1` the inhibition was -1.19%. Compound `COc1ccc(NC(=O)N(C)C[C@@H]2Oc3ccc(NS(=O)(=O)c4ccc(C)cc4)cc3CC(=O)N([C@@H](C)CO)C[C@H]2C)cc1` has an inhibition of 6.92%. `O=C(C1CCCC1)N1CC(=O)N2[C@@H](CO)[C@H](c3ccc(C#CC4CCCC4)cc3)[C@@H]2C1` showed an inhibition of 0.0785%. Work on `C[C@H](CO)N1C[C@H](C)[C@@H](CN(C)C(=O)c2ccncc2)Oc2cc(/C=C/c3ccccc3)ccc2S1(=O)=O` yielded an inhibition of -4.23%. `C/C=C/c1ccccc1[C@@H]1[C@@H](C#N)N(C(=O)Cc2ccccn2)[C@H]1CO` was tested, and the inhibition was 0.483%. `COc1ccccc1-c1cn(CC[C@@H]2CC[C@H](NC(=O)c3ccccc3F)[C@H](CO)O2)nn1` gave an inhibition of -1.5%. Work on `CCCNC(=O)N(C)C[C@H]1Oc2cc(C#C[C@@H](C)O)ccc2S(=O)(=O)N([C@H](C)CO)C[C@H]1C` yielded an inhibition of 7.38%. Compound `CCCN1[C@@H]2c3ccc(-c4ccccc4OC)c(=O)n3C[C@H]1[C@H](CO)[C@H]2C(=O)NCc1ccccn1` has an inhibition of 0.442%. `CCNC(=O)Nc1ccc2c(c1)C(=O)N(C)[C@H]1CC[C@@H](CC(=O)N[C@@H](C)c3ccccc3)O[C@H]1CO2` showed an inhibition of 0.198%. In the case of `CN1C(=O)c2cc(NC(=O)C3CCCC3)ccc2OC[C@@H]2O[C@@H](CC(=O)NCCc3ccncc3)CC[C@@H]21`, the inhibition is reported as 1.45%. In the case of `O=C(C[C@@H]1C[C@@H]2c3cc(NS(=O)(=O)c4ccccc4)ccc3O[C@@H]2[C@@H](CO)O1)NC1CCCCC1`, the inhibition is reported as -0.944%. In the case of `O=C(NC[C@@H]1N[C@@H](CO)[C@H]1c1ccc(-c2cccnc2)cc1)c1cccc(F)c1`, the inhibition is reported as -0.99%. In the case of `C[C@@H]1CN([C@@H](C)CO)S(=O)(=O)c2ccc(C#Cc3ccc(F)cc3)cc2O[C@H]1CN(C)C(=O)NC1CCCC1`, the inhibition is reported as 55.9% (active). `C[C@H](CO)N1C[C@H](C)[C@@H](CN(C)S(C)(=O)=O)Oc2cc(C#CC3CC3)ccc2S1(=O)=O` gave an inhibition of 4.29%. Compound `CS(=O)(=O)Nc1ccc2c(c1)[C@@H]1C[C@H](CC(=O)NCc3ccccn3)O[C@@H](CO)[C@@H]1O2` has an inhibition of -0.895%. For `C[C@H]1CCCCO[C@@H](CN(C)C(=O)Nc2cccc3ccccc23)[C@@H](C)CN([C@@H](C)CO)C(=O)c2cc(NS(=O)(=O)c3cn(C)cn3)ccc2O1`, the inhibition was -7.92%. With `C/C=C/c1ccc([C@@H]2[C@@H](CO)N(C(=O)CN(C)C)C23CN(C(=O)C2CCCC2)C3)cc1` the inhibition was 0.163%. Compound `CN1CCN(C(=O)C[C@H]2CC[C@@H]3[C@H](COC[C@@H](O)CN3CC3CCCC3)O2)CC1` has an inhibition of 6.35%. `COCc1cn(CC[C@@H]2CC[C@@H](NC(=O)Cc3cccnc3)[C@@H](CO)O2)nn1` showed an inhibition of 1.27%. `C[C@@H]1CN([C@@H](C)CO)C(=O)Cc2cc(NC(=O)Nc3ccc4c(c3)OCO4)ccc2O[C@H]1CN(C)S(=O)(=O)c1ccccc1` gave an inhibition of -0.169%. Work on `O=C(C[C@@H]1CC[C@@H]2[C@H](COC[C@H](O)CN2Cc2cccc(C(F)(F)F)c2)O1)NCc1ccc(F)cc1` yielded an inhibition of 3.72%. `COc1ccc(S(=O)(=O)N(C)C[C@H]2Oc3c(NC(=O)CCCCCC(=O)Nc4ccccc4N)cccc3C(=O)N([C@H](C)CO)C[C@H]2C)cc1` gave an inhibition of 0.35%.
